Measured values published in ChEMBL document CHEMBL5316274 (J Med Chem, 2023).
Calls of active or inactive are those of the source. The calls are words filed in the database; no cut-off is given here.

What was measured:
[1] = target: T1, Mu-type opioid receptor (Mus musculus, UniProt P42866); test: Binding affinity to mouse mu opioid receptor expressed in CHO cell membrane assessed as inhibition constant incubated for 1.5 hrs by competitive radioligand binding assay; assay type: cell membranes
[2] = target: Kappa-type opioid receptor (Mus musculus, UniProt P33534); test: Binding affinity to mouse kappa opioid receptor expressed in CHO cell membrane assessed as inhibition constant incubated for 1.5 hrs by competitive radioligand binding assay; assay type: cell membranes
[3] = species: Mus musculus; test: Selectivity ratio, ratio of Ki for binding affinity to mouse kappa opioid receptor expressed in CHO cell membrane to Ki for binding affinity to mouse mu opioid receptor expressed in CHO cell membrane
[4] = Selectivity ratio, ratio of Ki for binding affinity to human delta opioid receptor expressed in CHO cell membrane to Ki for binding affinity to mouse mu opioid receptor expressed in CHO cell membrane
[5] = target: T1, Mu-type opioid receptor; test: Binding affinity to mouse mu opioid receptor expressed in CHO cell membrane assessed as [35S]GTPgammaS binding incubated for 1.5 hrs by liquid scintillation counter analysis; assay type: cell membranes
Outline: (§1)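 MOR [35S]GTPγS functional assay in MOR-CHO membranes (Bmax about 2.5–4 pmol/mg). Efficacy is expressed as % of the maximal stimulation by full agonist DAMGO.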

[6] = target: Mu-type opioid receptor (Mus musculus) (UniProt P42866); test: Binding affinity to mouse mu opioid receptor expressed in CHO cell membrane assessed as stimulation of [35S]-GTPgammaS binding by measuring maximal efficacy incubated for 1.5 hrs by scintillation spectroscopy analysis relative DAMGO; assay type: cell membranes; outline: as §1
[7] = tested on: Mus musculus; test: Antinociceptive activity in Swiss Webster mouse assessed as inhibition of morphine induced latency to tail withdrawal at 10 mg/kg, sc preincubated for 5 mins followed by morphine addition and measured after 20 mins by warm water tail immersion assay; assay type: functional, organism-based; conditions: time 25.0 min
Outline: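 Male Swiss-Webster mice (n = 5). Compound is given s.c. at time 0 (10 mg/kg in the single-dose screen, a dose range for AD50), and morphine 10 mg/kg follows 5 min later. Tail flick is tested in 56 ± 0.1 °C water 20 min after morphine and scored as % MPE. Saline and morphine alone are the controls.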

Row | Structure (SMILES) | Ki [1] [nM] | Ki [2] [nM] | Ratio Ki [3] | Ratio Ki [4] | EC50 [5] [nM] | Emax [6] [%] | Activity [7] | Emax ([6]; filed as modulator) [%]
1 | CC(=O)Nc1c[nH]c2c(C(=O)N[C@@H]3CC[C@@]4(O)[C@H]5Cc6ccc(O)c7c6[C@@]4(CCN5CC4CC4)[C@H]3O7)cccc12 | 0.27 | 6.52 | 24.4 | 116 | 0.88 | 8.84 | inactive | 
2 | Cc1cc2cccc(C(=O)N[C@@H]3CC[C@@]4(O)[C@H]5Cc6ccc(O)c7c6[C@@]4(CCN5CC4CC4)[C@H]3O7)c2[nH]1 | 0.31 | 0.8 | 2.6 | 51.1 | 1.51 | 21.8 | inactive | 
3 | CC(=O)Nc1c[nH]c2c(C(=O)N[C@H]3CC[C@@]4(O)[C@H]5Cc6ccc(O)c7c6[C@@]4(CCN5CC4CC4)[C@H]3O7)cccc12 | 0.23 | 2.1 | 9.4 | 23 | 1.48 | 9.97 | inactive | 
4 | O=C(N[C@H]1CC[C@@]2(O)[C@H]3Cc4ccc(O)c5c4[C@@]2(CCN3CC2CC2)[C@H]1O5)c1cccc2c(C3CCCCC3)c[nH]c12 | 2.11 | 9.65 | 4.6 | 8.9 | 2.62 | 20.5 | inactive | 
5 | O=C(N[C@@H]1CC[C@@]2(O)[C@H]3Cc4ccc(O)c5c4[C@@]2(CCN3CC2CC2)[C@H]1O5)c1cccc2cc(Cl)[nH]c12 | 0.63 | 1.28 | 2 | 3.8 | 1.4 | 38.5 |  | 
6 | O=C(N[C@H]1CC[C@@]2(O)[C@H]3Cc4ccc(O)c5c4[C@@]2(CCN3CC2CC2)[C@H]1O5)c1cccc2cc(Cl)[nH]c12 | 0.65 | 2.73 | 4.2 | 2.8 | 1.82 | 14.8 |  | 
7 | O=C(N[C@@H]1CC[C@@]2(O)[C@H]3Cc4ccc(O)c5c4[C@@]2(CCN3CC2CC2)[C@H]1O5)c1cccc2c(-c3ccccc3)c[nH]c12 | 1.46 | 26.1 | 17.9 | 33.8 | 1.78 | 8.47 | inactive | 
8 | N#Cc1c[nH]c2c(C(=O)N[C@@H]3CC[C@@]4(O)[C@H]5Cc6ccc(O)c7c6[C@@]4(CCN5CC4CC4)[C@H]3O7)cccc12 | 0.38 | 1 | 2.7 | 67.4 | 3.07 | 38.8 | inactive | 
9 | O=C(N[C@@H]1CC[C@@]2(O)[C@H]3Cc4ccc(O)c5c4[C@@]2(CCN3CC2CC2)[C@H]1O5)c1cccc2c(Br)c[nH]c12 | 0.7 | 1.08 | 1.6 | 16.7 | 1.05 |  |  | 70.4
10 | CC(C)c1c[nH]c2c(C(=O)N[C@H]3CC[C@@]4(O)[C@H]5Cc6ccc(O)c7c6[C@@]4(CCN5CC4CC4)[C@H]3O7)cccc12 | 2.78 | 11 | 4 | 9.3 | 2.48 | 8.37 | inactive | 
11 | Cc1c[nH]c2c(C(=O)N[C@H]3CC[C@@]4(O)[C@H]5Cc6ccc(O)c7c6[C@@]4(CCN5CC4CC4)[C@H]3O7)cccc12 | 0.69 | 4.2 | 6.1 | 20.1 | 2.68 | 15.7 | Active | 
12 | N#Cc1cc2cccc(C(=O)N[C@@H]3CC[C@@]4(O)[C@H]5Cc6ccc(O)c7c6[C@@]4(CCN5CC4CC4)[C@H]3O7)c2[nH]1 | 0.73 | 1.66 | 2.3 | 16.5 | 3.78 | 21.3 |  | 
13 | O=C(N[C@H]1CC[C@@]2(O)[C@H]3Cc4ccc(O)c5c4[C@@]2(CCN3CC2CC2)[C@H]1O5)c1cccc2cc(-c3ccccc3)[nH]c12 | 2.45 | 6.42 | 2.6 |  | 2.07 | 7.44 | inactive | 
14 | O=C(N[C@H]1CC[C@@]2(O)[C@H]3Cc4ccc(O)c5c4[C@@]2(CCN3CC2CC2)[C@H]1O5)c1cccc2c(-c3ccccc3)c[nH]c12 | 2.37 | 13.4 | 5.7 | 6.3 | 1.85 | 5.57 | inactive | 
15 | O=Cc1c[nH]c2c(C(=O)N[C@@H]3CC[C@@]4(O)[C@H]5Cc6ccc(O)c7c6[C@@]4(CCN5CC4CC4)[C@H]3O7)cccc12 | 0.69 | 4.03 | 5.8 | < 35.1 | 1.19 | 21.3 | inactive | 
16 | O=C(N[C@@H]1CC[C@@]2(O)[C@H]3Cc4ccc(O)c5c4[C@@]2(CCN3CC2CC2)[C@H]1O5)c1cccc2cc(-c3ccccc3)[nH]c12 | 3.26 | 1.14 | 0.4 | 7.3 | 5.44 | 10.2 | inactive | 
17 | O=C(N[C@H]1CC[C@@]2(O)[C@H]3Cc4ccc(O)c5c4[C@@]2(CCN3CC2CC2)[C@H]1O5)c1cccc2c(Cl)c[nH]c12 | 0.98 | 5.96 | 6.1 | 37.9 | 3.67 | 13.2 | inactive | 
18 | N#Cc1c[nH]c2c(C(=O)N[C@H]3CC[C@@]4(O)[C@H]5Cc6ccc(O)c7c6[C@@]4(CCN5CC4CC4)[C@H]3O7)cccc12 | 0.87 | 5.46 |  | 14 | 2.54 | 11.4 | inactive | 
19 | O=C(N[C@@H]1CC[C@@]2(O)[C@H]3Cc4ccc(O)c5c4[C@@]2(CCN3CC2CC2)[C@H]1O5)c1cccc2c(C3CCCC3)c[nH]c12 | 1.45 | 10.8 | 7.5 | 6.8 |  | 21.3 | inactive | 
20 | O=C(N[C@@H]1CC[C@@]2(O)[C@H]3Cc4ccc(O)c5c4[C@@]2(CCN3CC2CC2)[C@H]1O5)c1cccc2cc(Br)[nH]c12 | 0.35 | 0.46 | 1.3 | 8.8 | 0.88 | 36.2 | inactive | 
21 | O=Cc1c[nH]c2c(C(=O)N[C@H]3CC[C@@]4(O)[C@H]5Cc6ccc(O)c7c6[C@@]4(CCN5CC4CC4)[C@H]3O7)cccc12 | 0.25 | 2.82 | 11.3 | 47.5 | 0.89 | 8.24 | inactive | 
22 | CC(=O)c1c[nH]c2c(C(=O)N[C@@H]3CC[C@@]4(O)[C@H]5Cc6ccc(O)c7c6[C@@]4(CCN5CC4CC4)[C@H]3O7)cccc12 | > 50 | 15.6 |  |  | 204 | 10.9 | inactive | 
23 | CC(=O)c1c[nH]c2c(C(=O)N[C@H]3CC[C@@]4(O)[C@H]5Cc6ccc(O)c7c6[C@@]4(CCN5CC4CC4)[C@H]3O7)cccc12 | 0.43 |  | 14.9 | 25.4 | 5.21 | 9.81 | inactive | 
24 | O=C(N[C@H]1CC[C@@]2(O)[C@H]3Cc4ccc(O)c5c4[C@@]2(CCN3CC2CC2)[C@H]1O5)c1cccc2c(C3CCCC3)c[nH]c12 | 2.66 | 21.1 | 7.9 | 10.6 | 2.05 | 12.3 | inactive | 
25 | O=C(N[C@@H]1CC[C@@]2(O)[C@H]3Cc4ccc(O)c5c4[C@@]2(CCN3CC2CC2)[C@H]1O5)c1cccc2c(C3CCCCC3)c[nH]c12 | 5.57 | 41.7 | 7.5 | 11.5 | 20.8 | 6.23 | inactive | 
26 | O=C(N[C@H]1CC[C@@]2(O)[C@H]3Cc4ccc(O)c5c4[C@@]2(CCN3CC2CC2)[C@H]1O5)c1cccc2c([N+](=O)[O-])c[nH]c12 | 1.07 | 9.84 |  |  | 2.32 | 11.3 | inactive | 
27 | O=C(N[C@H]1CC[C@@]2(O)[C@H]3Cc4ccc(O)c5c4[C@@]2(CCN3CC2CC2)[C@H]1O5)c1cccc2cc(Br)[nH]c12 | 0.48 | 1.5 | 3.1 | 14 |  | 13.3 | Active | 
28 | N#Cc1cc2cccc(C(=O)N[C@H]3CC[C@@]4(O)[C@H]5Cc6ccc(O)c7c6[C@@]4(CCN5CC4CC4)[C@H]3O7)c2[nH]1 | 0.87 | 7.1 | 8.2 |  | 3.58 | 14.4 | inactive | 
